# Source: ChEMBL document CHEMBL4196080, “Identification of small-molecule inhibitors of USP2a” (Eur J Med Chem, 2018)
# Activity calls are given as the source filed them. The rule behind the calls is not given here.
# Assays:
# [1] = molecular target: T1, Ubiquitin carboxyl-terminal hydrolase 2 (Homo sapiens) (UniProt O75604); experiment: (§1) Binding affinity to 15N-Gly/Cys/Ser/Trp-labeled human USP2a expressed in Escherichia coli BL21(DE3) assessed as change in chemical shift by NMR method
# T1 sequence (whole entry): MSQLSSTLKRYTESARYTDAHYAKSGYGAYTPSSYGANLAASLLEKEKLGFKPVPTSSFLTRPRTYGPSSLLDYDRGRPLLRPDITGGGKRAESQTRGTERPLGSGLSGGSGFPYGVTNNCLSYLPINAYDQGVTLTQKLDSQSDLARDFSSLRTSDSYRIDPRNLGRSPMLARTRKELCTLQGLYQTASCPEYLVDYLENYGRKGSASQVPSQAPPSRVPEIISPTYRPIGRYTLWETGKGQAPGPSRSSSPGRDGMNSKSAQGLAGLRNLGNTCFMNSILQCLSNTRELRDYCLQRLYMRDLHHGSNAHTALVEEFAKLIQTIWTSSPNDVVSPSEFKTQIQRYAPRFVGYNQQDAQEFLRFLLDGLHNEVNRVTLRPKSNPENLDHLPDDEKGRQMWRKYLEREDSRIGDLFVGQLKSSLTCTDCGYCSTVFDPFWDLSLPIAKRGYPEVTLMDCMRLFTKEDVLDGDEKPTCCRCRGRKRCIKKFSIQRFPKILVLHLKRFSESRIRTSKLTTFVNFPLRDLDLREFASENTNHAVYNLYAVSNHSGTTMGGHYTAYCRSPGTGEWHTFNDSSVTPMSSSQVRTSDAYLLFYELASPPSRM
# Summary of the method: (§2)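 Selectively 15N-Gly/Cys/Ser/Trp-labeled USP2a from gel filtration in PBS pH 7.4 with 5 mM DTT, with 10% D2O added for lock. Ligand stock was 50 mM in d6-DMSO. Titration run in three steps at protein:compound ratios 1:1, 1:5 and 1:15. Binding followed as cross-peak shifts.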
# [2] = molecular target: T2, Ubiquitin carboxyl-terminal hydrolase 2 (Homo sapiens, UniProt O75604); experiment: (§3) Inhibition of human USP2a (258 to 605 residues) expressed in Escherichia coli BL21(DE3) using Ub-AMC as substrate incubated for 30 mins measured at 30 secs interval by fluorescence assay
# T2 sequence (O75604 whole entry): T1 sequence (whole entry)
# Summary of the method: (§4)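 USP2a purified by Ni-chelate, Q-Sepharose flow-through and gel filtration in PBS pH 7.4 with 5 mM DTT. Enzyme at 10 nM in 50 mM Tris/HCl pH 7.5, 1 mM EDTA, 1 mM MgCl2, preincubated 30 min with compound. Ub-AMC 500 nM then added. Fluorescence (ex 355/em 460 nm) read every 30 s. Turbidity checked at 600 nm. Excess wild-type ubiquitin served as positive control. Percent inhibition was fitted to dose-response curves.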
# [3] = molecular target: T1, Ubiquitin carboxyl-terminal hydrolase 2 (Homo sapiens); experiment: Inhibition of USP2a in human HCT116 cells assessed as downregulation of cycline D1 expression at 20 uM after 48 hrs by Western blot analysis; format: cell-based
# Summary of the method: (§5)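 HCT 116 and MCF-7 cells were exposed to 20 μM compound or an equivalent DMSO portion and cultured for 48 h. Cyclin D1 levels were then assessed by western blot.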
# [4] = molecular target: T1, Ubiquitin carboxyl-terminal hydrolase 2 (Homo sapiens); experiment: Inhibition of USP2a in human MCF7 cells assessed as downregulation of cycline D1 expression at 20 uM after 48 hrs by Western blot analysis; format: cell-based; summary of the method: as §5
# [5] = molecular target: T1, Ubiquitin carboxyl-terminal hydrolase 2 (Homo sapiens); experiment: Inhibition of human USP2a (258 to 605 residues) expressed in Escherichia coli BL21(DE3) at 2000 uM using Ub-AMC as substrate incubated for 30 mins measured at 30 secs interval by fluorescence assay; summary of the method: as §4
# [6] = molecular target: Ubiquitin carboxyl-terminal hydrolase 7 (Homo sapiens) (UniProt Q93009); experiment: Inhibition of human USP7 (208 to 561 residues) catalytic domain expressed in Escherichia coli BL21(DE3) at 10 to 2000 uM using Ub-AMC as substrate incubated for 30 mins measured at 30 secs interval by fluorescence assay
# Summary of the method: (§6)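 GST-tagged USP7 catalytic domain (208-561) was expressed at 16 °C overnight. Tag removed with PreScission protease, then purified by Q-Sepharose, Mono Q and gel filtration in 50 mM Tris/HCl, 150 mM NaCl, 2 mM DTT. Activity measured by Ub-AMC hydrolysis (500 nM substrate, ex 355/em 460 nm, 30 s reads) after 30 min preincubation with compound. Values are mean ± SD.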
# [7] = molecular target: T2, Ubiquitin carboxyl-terminal hydrolase 2; experiment: as §1; summary of the method: as §2
# [8] = molecular target: T1, Ubiquitin carboxyl-terminal hydrolase 2 (Homo sapiens); experiment: as §3; summary of the method: as §4
# [9] = molecular target: Ubiquitin carboxyl-terminal hydrolase 7 (Homo sapiens) (UniProt Q93009); experiment: Inhibition of human USP7 (208 to 561 residues) catalytic domain expressed in Escherichia coli BL21(DE3) at 10 uM using Ub-AMC as substrate incubated for 30 mins measured at 30 secs interval by fluorescence assay; summary of the method: as §6
# Sequence of Ubiquitin carboxyl-terminal hydrolase 7 (Homo sapiens) (Q93009 whole entry, looked up, the tested form may be a part): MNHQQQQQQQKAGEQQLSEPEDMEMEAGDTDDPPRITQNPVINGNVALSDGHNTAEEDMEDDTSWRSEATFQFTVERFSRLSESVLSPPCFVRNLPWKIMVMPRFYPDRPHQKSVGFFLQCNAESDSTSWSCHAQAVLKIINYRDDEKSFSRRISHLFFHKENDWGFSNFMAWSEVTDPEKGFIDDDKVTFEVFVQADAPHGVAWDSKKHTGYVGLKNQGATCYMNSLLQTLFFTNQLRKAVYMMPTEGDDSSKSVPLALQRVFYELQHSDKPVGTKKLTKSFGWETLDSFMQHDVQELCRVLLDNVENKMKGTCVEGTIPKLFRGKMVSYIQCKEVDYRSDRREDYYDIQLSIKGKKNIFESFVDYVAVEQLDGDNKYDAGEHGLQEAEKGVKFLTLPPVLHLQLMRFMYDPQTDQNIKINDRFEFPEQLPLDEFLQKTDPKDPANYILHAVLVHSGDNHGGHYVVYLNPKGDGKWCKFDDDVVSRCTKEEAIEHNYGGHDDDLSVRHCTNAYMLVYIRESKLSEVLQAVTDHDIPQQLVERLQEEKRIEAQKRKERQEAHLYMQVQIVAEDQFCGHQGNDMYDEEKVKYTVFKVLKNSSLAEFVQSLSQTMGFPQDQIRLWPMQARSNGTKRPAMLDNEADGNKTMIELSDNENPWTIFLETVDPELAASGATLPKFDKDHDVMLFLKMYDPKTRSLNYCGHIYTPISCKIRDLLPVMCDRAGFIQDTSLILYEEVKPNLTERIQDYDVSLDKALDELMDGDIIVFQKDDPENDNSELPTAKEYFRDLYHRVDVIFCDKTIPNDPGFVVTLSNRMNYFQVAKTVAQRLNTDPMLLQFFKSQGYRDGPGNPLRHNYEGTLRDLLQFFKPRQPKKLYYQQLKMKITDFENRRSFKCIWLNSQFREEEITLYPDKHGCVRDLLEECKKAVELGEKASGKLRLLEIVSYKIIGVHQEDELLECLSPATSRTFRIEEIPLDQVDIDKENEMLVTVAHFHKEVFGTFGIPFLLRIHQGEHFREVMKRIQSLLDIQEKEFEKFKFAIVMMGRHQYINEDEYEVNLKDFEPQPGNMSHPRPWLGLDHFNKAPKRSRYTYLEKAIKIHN
IC50 ([2]; read-out: IC50),IC50 [2],Compound,other results
–,Not Active,O=C(O)CNC(=O)c1cc(-c2cccs2)on1,–
–,Not Active,O=C(O)c1cc(-c2cccs2)on1,–
1300 µM,–,OCc1cc(-c2cccs2)on1,inhibition [3]: inactive; inhibition [4]: inactive; inhibition [5]: Active; inhibition [6]: inactive; Kd [7]: 900 µM
3.3 µM,–,NC(=O)c1c(NC(=O)COCc2cc(-c3cccs3)on2)sc2c1CCCC2,inhibition [3]: Active; inhibition [4]: Active; inhibition [8]: Dose-dependent effect; inhibition [9]: inactive
–,Not Active,CC(C)(C)OC(=O)CNC(=O)c1cc(-c2cccs2)on1,–
–,Not Active,O=C(O)COCc1cc(-c2cccs2)on1,–

# More lines, now with the values behind:
Compound,IC50 ([2]; read-out: IC50),IC50 [2],other results
CSc1nnc(-n2cccc2)s1,–,–,Activity [1]: inactive
COC(=O)c1ccc2cc[nH]c2c1,–,–,Activity [1]: inactive
Cc1cc(C#N)cc(C)c1O,> 5000 µM,–,–
CN1CCOc2cc(C#N)ccc21,–,Not Active,–
NCc1ccc(-c2csnn2)cc1,> 5000 µM,–,–
O=C(OCc1cc(-c2cccs2)on1)c1ccc(S(=O)(=O)N2CCOCC2)cc1,–,Not Active,–
CCCn1nc(C(=O)OCc2cc(-c3cccs3)on2)c2ccccc2c1=O,> 100 µM,–,–
COc1ccc2c(c1)CCCC2=O,–,–,Activity [1]: inactive
Nc1ccc(-c2cnco2)cc1,–,–,Activity [1]: inactive
CC(Oc1ccc(C#N)cc1)C(=O)OCc1cc(-c2cccs2)on1 (stereo unspecified),> 50 µM,–,–
Cl.NCc1ccc(Cc2cccs2)cc1,–,Not Active,–
NC(=O)c1c(N)sc2c1CCCC2,8.7 µM,–,–
Cc1c(CO)cnn1-c1ccccc1,–,Not Active,–
Nc1cc(-c2ccccc2)n[nH]1,> 5000 µM,–,Activity [1]: inactive
COc1ccc(N2CC(C(=O)OCc3cc(-c4cccs4)on3)CC2=O)cc1 (stereo unspecified),–,Not Active,–
